One compound from ChEMBL document CHEMBL4414577, “Discovery of Pyrrolo[2,3-b]pyridine (1,7-Dideazapurine) Nucleoside Analogues as Anti-Trypanosoma cruzi Agents” (J Med Chem, 2019) can be followed below.

In general, EC50 refers to the midpoint of the concentration-response curve.

A short description of series [1]: Toxicity in Swiss Webster mouse infected with Trypanosoma cruzi Y trypomastigotes assessed as body weight loss at 25 mg/kg, po administered twice daily for 5 days with 2 days interval for 3 cycles. Particulars: in vivo. The class given is organism-based. A digest of the protocol: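 Y-strain-infected male Swiss Webster mice were dosed orally for 15 days (three rounds of 5 days, 2 drug-free days between) starting at 5 dpi. Regimens were 25 mg/kg b.i.d. or benznidazole 100 mg/kg s.i.d. Weight loss was recorded as a sign of toxicity, with mortality checked daily up to 53 dpi. There were six mice per group.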

Series [2] is described as follows: Drug metabolism in mouse liver microsomes assessed as CYP450-mediated metabolism by measuring parent compound remaining at 5 uM incubated for 30 mins in presence of NADPH by UPLC-MS analysis. Particulars: read-out: Stability. The class given is ADME. A digest of the protocol:
(§1)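 Compound incubated with male mouse, rat, dog or pooled human S9 fractions, with NADPH (phase I) or […], sampled at 0, 15, 30 and 60 min. Read-out is percent parent remaining. Two independent experiments of two biological replicates; diclofenac and fluconazole used as assay controls.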
In general terms: Liver microsomes are vesicles of endoplasmic reticulum, rich in cytochrome P450 enzymes.

The nature of series [3]: Drug metabolism in mouse liver microsomes assessed as UGT-mediated metabolism by measuring compound remaining at 5 uM measured immediately in presence of UDPGA by UPLC-MS analysis. It counts as ADME. The conditions noted are these: read-out: Stability. A digest of the protocol:
as §1

The target in series [4] is T1, UDP-glucuronosyltransferases (UGTs) (Homo sapiens, UniProt O60656+O75310+O75795+P06133+P0DTE4+P0DTE5+P16662+P19224+P22309+P22310+P35503+P35504+P36537+P54855+Q6UWM9+Q9BY64+Q9HAW7+Q9HAW8+Q9HAW9). Description: Drug metabolism in human liver S9 fraction assessed as UGT-mediated metabolism by measuring compound remaining at 5 uM incubated for 30 mins in presence of UDPGA by UPLC-MS analysis. It counts as ADME, subcellular. Particulars: read-out: Stability. A digest of the protocol:
as §1

The nature of series [5]: Drug metabolism in dog liver microsomes assessed as UGT-mediated metabolism by measuring compound remaining at 5 uM incubated for 60 mins in presence of UDPGA by UPLC-MS analysis. The class given is ADME, Canis lupus familiaris. Particulars: read-out: Stability. A digest of the protocol: as §1
The target in series [6] is T2, Cytochrome P450 (Homo sapiens, UniProt P04798+P05177+P05181+P08684+P10632+P10635+P11509+P11712+P13584+P20813+P20815+P20853+P24462+P24903+P33260+P33261+P51589+P78329+P98187+Q02928+Q08477+Q16678+Q16696+Q5TCH4+Q6VVX0+Q7Z449+Q8TAV3+Q96SQ9+Q9HB55). Briefly: Drug metabolism in human liver S9 fraction assessed as CYP450-mediated metabolism by measuring parent compound remaining at 5 uM incubated for 60 mins in presence of NADPH by UPLC-MS analysis. Particulars: read-out: Stability. It counts as ADME, subcellular. A digest of the protocol:
as §1

Series [7] has as its target T2, Cytochrome P450. Description: Drug metabolism in human liver S9 fraction assessed as CYP450-mediated metabolism by measuring parent compound remaining at 5 uM incubated for 30 mins in presence of NADPH by UPLC-MS analysis. The class given is ADME, subcellular. Particulars: read-out: Stability. A digest of the protocol: as §1
The subject of series [8] is Trypanosoma cruzi. Description: In vivo antitrypanosomal activity against Trypanosoma cruzi Y trypomastigotes infected in Swiss mouse assessed as reduction in parasitemia at 25 mg/kg, po administered twice daily via gavage for 5 days starting from 5 days post-infection and measured 8 days post-infection by light microscopic method relative to control. It counts as functional. Set-up: scale not given: the % may be the effect or the level left. A digest of the protocol: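 Male Swiss Webster mice (18-20 g, six per group) were infected i.p. with 10⁴ Y-strain bloodstream trypomastigotes. Treatment began at 5 dpi, only in mice with detectable parasitemia. Dosing was 25 mg/kg b.i.d. by oral gavage for 5 days, using a 2.0 mg/mL formulation in 10% EtOH, 0.1 M citrate pH 3.02. Parasites in 5 μL tail-vein blood were counted microscopically up to 30 dpi, against vehicle-treated infected mice.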

The subject of series [9] is Trypanosoma cruzi. Briefly: Antitrypanosomal activity against Trypanosoma cruzi Y amastigotes infected in Swiss mouse primary cardiac cells replenished for every 48 hrs for 168 hrs by geimsa staining based assay. The class given is functional, organism-based. A digest of the protocol:
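Primary mouse cardiac cells infected 24 h at 37 °C with Y-strain bloodstream trypomastigotes (parasite:host 10:1), washed, then exposed 168 h at 37 °C to serial dilutions, medium with compound renewed every 48 h. Giemsa stained; infected cells and parasites per infected cell scored in 200 host cells. EC50 from inhibition of infection index; two independent determinations.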

For series [10], the system named is Trypanosoma cruzi. Description: In vivo antitrypanosomal activity against Trypanosoma cruzi Y trypomastigotes infected in Swiss mouse assessed as mouse survival at 25 mg/kg, po administered twice daily via gavage for 5 days starting from 5 days post-infection and measured daily up to 40 days post-infection. It counts as functional, organism-based. A digest of the protocol:
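Male Swiss Webster mice (18-20 g, 4-5 weeks) infected i.p. with 10⁴ Y-strain bloodstream trypomastigotes; six per group. Oral gavage from 5 dpi for 5 consecutive days: test compound at 25 mg/kg b.i.d. (2.0 mg/mL in 10% EtOH, 0.1 M citrate pH 3.02), benznidazole at 100 mg/kg s.i.d. Parasites counted in 5 μL tail blood to 30 dpi; mortality followed daily to 40 dpi.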

Series [11] is described as follows: Toxicity in Swiss Webster mouse infected with Trypanosoma cruzi Y trypomastigotes assessed as body weight loss at 25 mg/kg, po administered twice daily via gavage for 5 days starting from 5 days post-infection and measured daily up to 40 days post-infection. It counts as organism-based. The conditions noted are these: in vivo. A digest of the protocol:
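Male Swiss Webster mice were infected i.p. with 10⁴ Y-strain trypomastigotes and treated by oral gavage for 5 days from 5 dpi. Regimens were 25 mg/kg b.i.d. (10% EtOH/citrate vehicle) or benznidazole 100 mg/kg s.i.d. Body weight and visual clinical signs were monitored, with daily mortality checks up to 40 dpi. There were six mice per group.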

Series [12] concerns L929. Description: Cytotoxicity against mouse L929 cells assessed as reduction in cell viability. It counts as cell-based.
The nature of series [13]: Drug metabolism in rat liver microsomes assessed as CYP450-mediated metabolism by measuring parent compound remaining at 5 uM incubated for 60 mins in presence of NADPH by UPLC-MS analysis. It counts as ADME. Particulars: read-out: Stability. A digest of the protocol:
as §1

The target of series [14] is T1, UDP-glucuronosyltransferases (UGTs). Briefly: Drug metabolism in human liver S9 fraction assessed as UGT-mediated metabolism by measuring compound remaining at 5 uM incubated for 15 mins in presence of UDPGA by UPLC-MS analysis. It counts as ADME, subcellular. Particulars: read-out: Stability. A digest of the protocol:
as §1

The test system of series [15] is Trypanosoma cruzi. Briefly: In vivo antitrypanosomal activity against Trypanosoma cruzi Y trypomastigotes infected in Swiss mouse assessed as reduction in parasitemia at 25 mg/kg, po administered twice daily for 5 days with 2 days interval for 3 cycles and measured up to 30 days post-infection by light microscopy. The class given is functional, organism-based. A digest of the protocol:
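Male Swiss Webster mice infected i.p. with 10⁴ Y-strain bloodstream trypomastigotes; six per group. Oral gavage from 5 dpi for 15 days (three 5-day rounds, 2 days off): test compound 25 mg/kg b.i.d., benznidazole 100 mg/kg s.i.d. Parasites counted in 5 μL tail blood to 30 dpi; mortality followed to 53 dpi.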

The target of series [16] is T1, UDP-glucuronosyltransferases (UGTs). Briefly: Drug metabolism in human liver S9 fraction assessed as UGT-mediated metabolism by measuring compound remaining at 5 uM measured immediately in presence of UDPGA by UPLC-MS analysis. It counts as ADME, subcellular. Particulars: read-out: Stability. A digest of the protocol:
as §1

The target is the same in series [17]. Description: Drug metabolism in human liver S9 fraction assessed as UGT-mediated metabolism by measuring compound remaining at 5 uM incubated for 60 mins in presence of UDPGA by UPLC-MS analysis. The class given is ADME, subcellular. The conditions noted are these: read-out: Stability. A digest of the protocol: as §1
Series [18] can be described thus: Cytotoxicity against human MRC5 SV2 cells assessed as reduction in cell viability incubated for 3 days by resazurin dye based assay. The conditions noted are these: MRC-5 SV2, 72 h.

The source made the active and inactive calls. The rule behind the calls is not given here.

For the compound `Nc1ccnc2c1c(I)cn2[C@@H]1O[C@H](CO)[C@@H](O)[C@H]1O`, the Activity entry in [1] is “Non-Toxic”; in [8], 95%; in series [11], “Non-Toxic”. The remaining at 0.5 h, 5 µM in [2] turned out to be 95%; in [4], 99%; in [7] it was 96%. Moreover, the remaining at 0 min, 5 µM in series [3] and in series [16] was 100% in each case. The remaining at 1 h, 5 µM in series [5] worked out at 84%; in [6] it was 92%; in series [13], 85%; in [17], 100%. The EC50 in series [9] was 0.089 µM; in series [12] it was above 200 µM; in series [18], above 64 µM. The result in series [10] and in series [15] was Active. Also, the remaining at 0.25 h, 5 µM in [14] amounted to 99%.
